Apaf1 inhib: human Apaf-1 inhibition | O14727 | reconstituted apoptosome caspase-3 activity, DEVD-Rh110 fluorescence | inhibition, % at 20 µM | 330,000 compounds, 0.71% hits; active means inhibition of at least 40% at 20 µM;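 further: plate controls were DMSO wells for no effect and DEVD-CHO caspase inhibitor wells for full effect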
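detection = Rh110 fluorescence intensity | test system = biochemical Apaf-1 apoptosome reconstitution | also added = cytochrome c and DEVD-Rh110 substrate | schedule = 30 min plus 50 min, RT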
SENP7 inh: blocks the human protease SENP7; recombinant SENP7, Z-RLRGG-aminoluciferin luminescence, 40 min; inhibition, % at 5 µM; 330,000 compounds, 1.5% hits; AID 434973;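 active means inhibition above about 50% at the single test dose, limit read from the data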;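 further: plate controls were DMSO with enzyme for no effect and no enzyme buffer wells for full effect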
SENP8 block-1: SENP8 (human) protease inhibition; inhibition, % at 20 µM; Q96LD8; 360,000 compounds, 0.64% hits; recombinant SENP8, Nedd8 substrate fluorescence; in the data active means inhibition mostly above about 40%, no sharp cut-off; inactive means mostly below about 27%
SENP1 inh: inhibitors of human SENP1 SUMO protease catalytic domain | Q9P0U3 | recombinant SENP1 catalytic domain, CyPet-SUMO1-YPet FRET cleavage | inhibition, % at 10 µM | 360,000 compounds, 0.21% hits;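 active means inhibition at least 30% at 10 µM, raw YFP signal under a set limit, fluorescence ratio 0.5 to 1.5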;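 further: 0% = enzyme with DMSO and 100% = no enzyme wells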
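system = hSENP1 catalytic domain, recombinant | reagent = SFCypet-SUMO1-SFYpet substrate at 25 nM | doses = one dose per compound, 10 µM, 0.5% DMSO | incubation = enzyme reaction for 50 min at room temperature, dark | measured by = FRET, CFP and YFP emission | controls = no-enzyme low, enzyme-DMSO high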
SENP6 block: inhibitors of human SENP6 protease; 330,000 compounds, 1.8% hits; Recombinant SENP6 catalytic domain, aminoluciferin luminescence; inhibition, % at 10 µM; AID 2599;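 active means inhibition above about 50% at the single tested dose, limit read from the data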;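 further: plate controls were DMSO wells with enzyme for no effect and DMSO wells lacking enzyme for full effect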
SENP8 block-2: blocks the human protease SENP8; Q96LD8; purified SENP8, Z-RLRGG-aminoluciferin cleavage, luminescence; inhibition, % at 10 µM; 330,000 compounds, 1.2% hits; AID 2540; in the data active means inhibition above about 50%
SENP8 confirm: human SENP8 inhibition, confirmed. 6,200 compounds, 40% hits. Recombinant SENP8, Z-RLRGG-aminoluciferin luminescence, 60 min. shares compounds with SENP7 inh. AID 488912. inhibition, % at 12.5 µM;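 active means mean inhibition across replicates above about 50%, limit read from the data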
SENP6 conf: human SENP6 inhibition, confirmed; shares compounds with SENP7 inh; recombinant SENP6, Z-RLRGG-aminoluciferin luminescence; inhibition, % at 12.5 µM; 6,200 compounds, 58% hits; AID 488915
SENP7 confirm: confirmation of human SENP7 protease inhibitors | shares compounds with SENP7 inh | recombinant SENP7, Z-RLRGG-aminoluciferin luminescence, 40 min | inhibition, % at 12.5 µM | 6,200 compounds, 69% hits | AID 488917
Casp3 SENP sel: caspase-3 inhibition (SENP selectivity assay); shares compounds with SENP7 inh; purified caspase-3, Z-DEVD-aminoluciferin luminescence, 60 min; inhibition, % at 12.5 µM; 6,200 compounds, 60% hits; AID 488918;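 active means mean inhibition above about 50%, limit read from the data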;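 further: plate controls were enzyme with DMSO for no effect and wells without caspase-3 for full effect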
Luc interf: luminescence interference (SENP counter-screen) | shares compounds with SENP7 inh | Pre-incubated SENP8/Z-RLRGG-aminoluciferin, luciferase luminescence interference | inhibition, % at 12.5 µM | 6,200 compounds, 39% hits | AID 488919;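 active means mean inhibition above about 50% when retested at one dose, limit read from the data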;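 further: plate controls were DMSO wells with completed reaction for no effect and substrate without enzyme for full effect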
* hit, by the source's call; . = no result shown. Most compounds without a hit are left out; they make up all but 2.9% or so of the library.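 How the source made its calls, unless noted: active means mean inhibition above about 50% in the one-dose retest (limit read from the data); inactive means the rest.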

SMILES | Apaf1 inhib | SENP7 inh | SENP8 block-1 | SENP1 inh | SENP6 block | SENP8 block-2 | SENP8 confirm | SENP6 conf | SENP7 confirm | Casp3 SENP sel | Luc interf
Cc1ccc(NC(=O)C(=O)NNC(=O)c2cccs2)cc1 | -3 | 41 | 1 | 2 | 57* | 55* | -23 | 36 | 79* | 83* | 17
CNC(=S)Nc1ccc(-c2nc3ccc(C)cc3s2)cc1 | 12 | 50 | -392 | -59 | 74* | 64* | 41 | 64* | 86* | 40 | 43
COc1ccc(NC(=O)c2cccc(Oc3ccccc3)c2)cn1 | 13 | 62* | 12 | 3 | 72* | 50 | 52* | 52* | 83* | 45 | 41
CNc1nc(-c2ccc(Cl)cc2)cs1 | 14 | 20 | 10 | 1 | 62* | 30 | 54* | 58* | 82* | 51* | 26
CCCCN1C2CCCC1CC(NC(=O)c1ccccc1Cl)C2 (stereo unspecified) | -7 | 83* | 22 | 3 | -12 | -7 | -8 | -3 | -6 | -3 | -5
CN(C)c1ccc2c(=O)c3ccccc3oc2n1 | . | . | -404 | -2 | . | . | . | . | . | . | .
Cc1ccc(N(Cc2ccccc2)C(=O)c2ccc(Cl)c(S(=O)(=O)N3CCOCC3)c2)cc1 | 27 | -5 | 10 | 2 | -14 | 3 | . | . | . | . | .
O=C(c1ccc(-c2cccc(C(F)(F)F)c2)o1)N1CCN(c2ccccc2O)CC1 | 34 | 5 | -1 | 1 | -2 | 14 | . | . | . | . | .
NNc1nc2sc3c(c2c(=O)n1Cc1ccccc1)CCC3 | 1 | 3 | 6 | -22 | 13 | -1 | . | . | . | . | .
COc1ccc(/C=N/OC(=O)Nc2ccccc2OC)cc1 | 8 | 81* | 18 | 0 | 43 | 72* | 20 | 87* | 22 | 83* | 33
Cc1nn2cc(-c3ccccc3)nc2s1 | -7 | -3 | 9 | -2 | 72* | 76* | 77* | 81* | 97* | 91* | 71*
Cc1ccc(NC(=O)c2ccc3nsnc3c2)c(Cl)c1 | -4 | 81* | -10 | 1 | 62* | 49 | 25 | 13 | 17 | 22 | -5
CC(C)(C)c1cc(NC(=O)Nc2ccccc2)no1 | 5 | 7 | 23 | 1 | 30 | 13 | . | . | . | . | .
COc1cc(N=Nc2ccccc2C(=O)O)ccc1O | 15 | 2 | 29 | 9 | -6 | -12 | . | . | . | . | .
CC1(C(=O)NCc2ccccc2)CSCC(=O)N1Cc1cccc(F)c1 (stereo unspecified) | . | . | 18 | -7 | . | . | . | . | . | . | .
COc1ccc([C@H]2C[C@H](O)[C@@H](n3cc(COC(=O)c4ccccc4)nn3)CN2C(=O)C2CCCCC2)cc1 | . | . | -6 | 1 | . | . | . | . | . | . | .
CCN(CC)S(=O)(=O)c1ccc(=O)n(CC(=O)N2CCCc3cc(C)ccc32)c1 | -5 | 10 | -11 | 1 | 5 | 2 | . | . | . | . | .
Oc1c(N=Nc2ccccc2)sc2ccccc12 | 0 | 99* | 1 | -16 | 98* | 95* | 75* | 98* | 103* | 96* | 10
CC(C)(O)C#Cc1ccc(C(=O)N2CCC(C(N)=O)(N3CCCCC3)CC2)o1 | 2 | -3 | -2 | 1 | 1 | 8 | . | . | . | . | .
Cc1ccc(C(=O)Nc2ccc3c(c2)OCCO3)c(C)c1 | -16 | 89* | -1 | 1 | 91* | 81* | 88* | 88* | 97* | 93* | 87*
Cc1noc(NS(=O)(=O)c2ccc(NS(=O)(=O)c3ccc(C(C)(C)C)cc3)cc2)c1C | . | . | 9 | 2 | . | . | . | . | . | . | .
O=[N+]([O-])c1ccc(N=Nc2c(Cl)cc(O)cc2Cl)cc1 | . | . | 37 | 1 | . | . | . | . | . | . | .
CN(C)c1ccc(C=Nc2ccccc2C(N)=O)cc1 | 10 | 96* | -274 | -10 | 93* | 89* | 45 | 90* | 101* | 95* | 32
CN(C)c1cccc(C(=O)Nc2cccc(F)c2)c1 | 5 | 16 | -348 | -2 | 30 | 4 | . | . | . | . | .
O=C(COC(=O)c1ccc(NC(=O)C2CC=CCC2C(=O)O)cc1)c1ccccc1 (stereo unspecified) | 10 | 4 | 16 | 0 | 21 | 2 | . | . | . | . | .
SMILES | Apaf1 inhib | SENP7 inh | SENP8 block-1 | SENP1 inh | SENP6 block | SENP8 block-2 | SENP8 confirm | SENP6 conf | SENP7 confirm | Casp3 SENP sel | Luc interf
N#Cc1c(C(F)(F)F)cc(Cc2ccccc2)nc1SCC(=O)NCC(=O)O | 12 | -3 | -62 | 4 | -9 | -3 | . | . | . | . | .
COc1ccc(/C=N\Nc2ccccn2)c(OC)c1 | 8 | 43 | -25 | 2 | 55* | 54* | 7 | 62* | 87* | 62* | 2
Cc1c(O)ccc(C(=O)CN2CCN(Cc3ccccc3)CC2)c1O | -4 | 59* | -14 | 4 | -21 | -1 | -12 | -1 | -9 | -4 | -3
COCCCN1C(=O)C(CC(=O)NCCCCc2ccccc2)CC(C(=O)N(C(C)C)C(C)C)=C1C (stereo unspecified) | . | . | 29 | -1 | . | . | . | . | . | . | .
CCOC(=O)c1c(C)c(C(=O)Nc2ccc3c(c2)OCO3)c(C)n1C | -9 | 4 | -2 | -33 | -9 | -4 | . | . | . | . | .
Cc1ccc(-c2nc(N/N=C/c3ccncc3)c3ccccc3n2)cc1 | 13 | 89* | -68 | -2 | 88* | 89* | 12 | 16 | 18 | 37 | 3
Cc1ccc([C@@H]2CC(=O)[C@@H]3CN(S(=O)(=O)c4ccc(C)cc4)[C@H](c4ccccc4)C[C@@H]3N2S(=O)(=O)c2ccc(C)cc2)cc1 | . | . | 8 | 2 | . | . | . | . | . | . | .
CCCNC(=O)C1(C)CCN(Cc2csc3ccccc23)C1 (stereo unspecified) | . | . | 12 | 1 | . | . | . | . | . | . | .
CCCOc1ccc(C(=O)Nc2ccc3c(c2)OCO3)cc1 | 11 | 89* | 8 | -1 | 82* | 71* | 14 | 73* | 80* | 84* | 19
CC(C)CCN1C(=O)c2ccc(C(=O)Nc3ccccc3C(=O)O)cc2C1=O | 7 | -1 | 22 | 2 | 74* | 66* | 76* | 77* | 86* | 60* | 77*
O=C(N/N=C\c1cc(Br)c(Br)o1)c1cncc(Br)c1 | -7 | -3 | -31 | 0 | -10 | -6 | . | . | . | . | .
CC1=NN(C(N)=S)C(=O)C1N=Nc1cccc(C(=O)O)c1 (stereo unspecified) | -18 | 91* | 27 | 0 | 93* | 85* | 92* | 92* | 100* | 84* | 47
Clc1ccc2nc(-c3ccc(Br)s3)cn2c1 | 3 | 5 | -292 | 2 | 80* | 63* | 14 | 69* | 86* | 49 | 15
